The source of these data is ChEMBL document CHEMBL6092210, “Synthesis, in vitro and in vivo biological evaluation of novel dual compounds targeting both acetylcholinesterase and serotonergic 5-HT4 receptors with potential interest in the treatment of Alzheimer's disease” (Eur J Med Chem, 2024).

SMILES strings stand for the structures. pEC50, pIC50, pKi: −log10 of the molar value.

In experiment [1] the target is T1, 5-hydroxytryptamine receptor 4 (Homo sapiens, UniProt Q13639). Briefly: Binding affinity to human recombinant 5HT4 receptor assessed as inhibition constant incubated for 60 mins.
For experiment [2], the target named is T1, 5-hydroxytryptamine receptor 4. Briefly: Inhibition of human recombinant 5HT4 receptor at 1 x 10^-8M incubated for 60 mins relative to control. The note with it: dose 1.0 10^-8M. An outline of the steps:
(§1)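 Membranes (2.5 μg protein) from a stable recombinant line expressing h5-HT4(b) receptor. Incubated in duplicate at 25 °C for 60 min with 0.2 nM [3H]-GR113808 in 25 mM Tris pH 7.4, with drug at 10^-6 or 10^-8 M. GF/C filtration; non-specific binding defined with 30 μM serotonin. Ki from five-point inhibition curves, ± SD.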

Experiment [3] concerns the target T2, Acetylcholinesterase (Homo sapiens, UniProt P22303). Briefly: Inhibition of recombinant human erythrocyte AChE using acetyl-or butyrylthiocholine iodide as substrate at 1 x 10^-6M preincubated for 5 mins followed by substrate addition and measured every min for 10 mins by Ellman's method relative to control. The note with it: dose 1.0 10^-6M, time 15.0 min. An outline of the steps: (§2)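 AChE from human erythrocytes (0.05 U final) or recombinant AChE (0.025 U final), diluted in 20 mM HEPES pH 8 with 0.1 % Triton X-100, in an Ellman assay. DTNB is 0.3 mM in phosphate buffer pH 7.4 and compound is in DMSO. Enzyme and compound are preincubated 5 min at 25 °C. Reaction starts with 1 mM acetylthiocholine iodide solution.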

Experiment [4] concerns the target T1, 5-hydroxytryptamine receptor 4. Briefly: Inhibition of human recombinant 5HT4 receptor at 1 x 10^-6M incubated for 60 mins relative to control. The note with it: dose 1.0 10^-6M. An outline of the steps:
as §1

For experiment [5], the target named is T2, Acetylcholinesterase. Briefly: Inhibition of recombinant human erythrocyte AChE using acetyl-or butyrylthiocholine iodide as substrate preincubated for 5 mins followed by substrate addition and measured every min for 10 mins by Ellman's method.
Experiment [6] concerns the target T2, Acetylcholinesterase. Briefly: Inhibition of recombinant human erythrocyte AChE using acetyl-or butyrylthiocholine iodide as substrate at 1 x 10^-5M preincubated for 5 mins followed by substrate addition and measured every min for 10 mins by Ellman's method relative to control. The conditions noted are these: dose 1.0 10^-5M, time 15.0 min. An outline of the steps:
as §2

For experiment [7], the target named is Cholinesterase (Equus caballus) (UniProt P81908). Briefly: Inhibition of equine serum BuChE using Acetyl and butyrylthiocholine iodide as substrate at 1 x 10^-5M preincubated for 5 mins followed by substrate addition and measured every min for 10 mins by Ellman's method relative to control. The note with it: dose 1.0 10^-5M, time 15.0 min.
In experiment [8] the target is T1, 5-hydroxytryptamine receptor 4. Briefly: Partial agonist activity at human recombinant 5HT4 receptor at 1 x 10^-6M incubated for 60 mins relative to control. The conditions noted are these: filed as partial agonist, dose 1.0 10^-6M. The class given is functional.
For experiment [9] the target is unchanged. Briefly: Partial agonist activity at human recombinant 5HT4 receptor at 1 x 10^-8M incubated for 60 mins relative to control. The class given is functional. The note with it: filed as partial agonist, dose 1.0 10^-8M.
For experiment [10] the target is unchanged. Briefly: Partial agonist activity at human recombinant 5HT4 receptor expressed in […] cells assessed as cAMP accumulation by measuring maximum efficacy in presence of serotonin by HTRF analysis relative to control. The class given is functional, cell-based. The conditions noted are these: filed as partial agonist. In a few lines: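 COS-7 cells grown in DMEM with 10 % dialyzed FCS and transiently transfected with HA-tagged h5-HT4R, then plated at 16,000 cells/well. At 24 h, cells were exposed for 10 min at 37 °C to 5-HT4 ligands in HEPES-buffered saline containing 0.1 % BSA and 0.1 mM RO-20-1724. Cells were lysed with 0.1 % Triton X-100 and cAMP measured by HTRF.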

Experiment [11] shares this target. Briefly: Partial agonist activity at human recombinant 5HT4 receptor transiently transfected in […] cells using p-nitrophenyl phosphate disodium hexahydrate as substrate assessed as induction of sAPPalpha release by measuring maximum efficacy incubated for 30 mins by microplate reader analysis relative to control. Type of experiment: functional, cell-based. In a few lines:
(§3)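 COS-7 cells co-transfected with FLG-tagged h5-HT4 receptor and SEAP-tagged mouse APP695, seeded at 300,000 cells/well. At 24 h, cells were exposed to drug for 30 min. Supernatants were collected and secreted SEAP activity read colorimetrically with p-nitrophenyl phosphate as substrate.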

The target of experiment [12] is Acetylcholinesterase (Electrophorus electricus) (UniProt O42275). Briefly: Displacement of propidium iodide from electric eel AChE 1 x 10^-5M relative to control. The note with it: dose 1.0 10^-5M.
For experiment [13], the target named is T1, 5-hydroxytryptamine receptor 4. Briefly: Partial agonist activity at human recombinant 5HT4 receptor transiently transfected in […] cells using p-nitrophenyl phosphate disodium hexahydrate as substrate assessed as induction of sAPPalpha release incubated for 30 mins by microplate reader analysis. The class given is functional, cell-based. The note with it: filed as partial agonist. An outline of the steps:
as §3

T2 sequence (P22303 whole entry): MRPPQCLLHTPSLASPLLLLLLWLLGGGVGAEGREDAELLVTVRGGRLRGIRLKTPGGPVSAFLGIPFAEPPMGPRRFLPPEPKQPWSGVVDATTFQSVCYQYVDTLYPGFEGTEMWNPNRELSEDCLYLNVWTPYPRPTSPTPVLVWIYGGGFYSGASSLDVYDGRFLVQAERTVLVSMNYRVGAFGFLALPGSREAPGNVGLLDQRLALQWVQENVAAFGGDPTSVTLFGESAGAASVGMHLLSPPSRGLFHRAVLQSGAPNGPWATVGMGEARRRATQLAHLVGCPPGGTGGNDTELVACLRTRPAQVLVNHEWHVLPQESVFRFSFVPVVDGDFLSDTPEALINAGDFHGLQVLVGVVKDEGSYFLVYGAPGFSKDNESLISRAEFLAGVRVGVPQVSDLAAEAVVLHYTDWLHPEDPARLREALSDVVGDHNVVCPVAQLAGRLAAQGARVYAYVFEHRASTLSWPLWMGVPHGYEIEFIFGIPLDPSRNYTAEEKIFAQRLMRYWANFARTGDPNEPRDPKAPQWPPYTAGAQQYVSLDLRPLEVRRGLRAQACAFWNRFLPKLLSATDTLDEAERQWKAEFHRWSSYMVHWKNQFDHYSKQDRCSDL
T1 sequence (Q13639 whole entry): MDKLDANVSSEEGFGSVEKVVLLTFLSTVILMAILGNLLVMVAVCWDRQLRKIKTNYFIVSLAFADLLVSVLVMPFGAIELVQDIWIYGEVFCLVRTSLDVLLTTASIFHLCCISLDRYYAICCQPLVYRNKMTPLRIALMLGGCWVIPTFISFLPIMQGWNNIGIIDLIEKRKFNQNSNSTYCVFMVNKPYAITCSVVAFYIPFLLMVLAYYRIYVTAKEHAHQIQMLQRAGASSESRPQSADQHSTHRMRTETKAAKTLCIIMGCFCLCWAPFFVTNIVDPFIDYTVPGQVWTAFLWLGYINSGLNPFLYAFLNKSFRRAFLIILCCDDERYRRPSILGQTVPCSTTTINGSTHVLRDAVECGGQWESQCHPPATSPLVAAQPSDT
Chain of Acetylcholinesterase (Electrophorus electricus) (O42275 24-633 limits assumed): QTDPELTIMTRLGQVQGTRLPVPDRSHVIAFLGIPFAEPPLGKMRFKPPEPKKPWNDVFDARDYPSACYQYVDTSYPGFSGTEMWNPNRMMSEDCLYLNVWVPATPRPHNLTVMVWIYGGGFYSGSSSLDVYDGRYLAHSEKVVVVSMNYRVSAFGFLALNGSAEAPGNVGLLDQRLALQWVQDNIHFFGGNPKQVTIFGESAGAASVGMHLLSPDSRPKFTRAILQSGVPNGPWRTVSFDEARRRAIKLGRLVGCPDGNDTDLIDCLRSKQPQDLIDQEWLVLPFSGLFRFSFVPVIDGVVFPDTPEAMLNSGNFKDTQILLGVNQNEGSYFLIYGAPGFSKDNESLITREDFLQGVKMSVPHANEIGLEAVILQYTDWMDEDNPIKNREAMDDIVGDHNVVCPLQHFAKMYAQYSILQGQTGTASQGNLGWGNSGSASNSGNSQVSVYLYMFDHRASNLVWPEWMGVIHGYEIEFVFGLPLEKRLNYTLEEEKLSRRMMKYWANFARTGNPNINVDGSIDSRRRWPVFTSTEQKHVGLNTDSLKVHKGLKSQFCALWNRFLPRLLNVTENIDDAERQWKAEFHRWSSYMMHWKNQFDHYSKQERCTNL
Chain of Cholinesterase (Equus caballus) (P81908 whole entry): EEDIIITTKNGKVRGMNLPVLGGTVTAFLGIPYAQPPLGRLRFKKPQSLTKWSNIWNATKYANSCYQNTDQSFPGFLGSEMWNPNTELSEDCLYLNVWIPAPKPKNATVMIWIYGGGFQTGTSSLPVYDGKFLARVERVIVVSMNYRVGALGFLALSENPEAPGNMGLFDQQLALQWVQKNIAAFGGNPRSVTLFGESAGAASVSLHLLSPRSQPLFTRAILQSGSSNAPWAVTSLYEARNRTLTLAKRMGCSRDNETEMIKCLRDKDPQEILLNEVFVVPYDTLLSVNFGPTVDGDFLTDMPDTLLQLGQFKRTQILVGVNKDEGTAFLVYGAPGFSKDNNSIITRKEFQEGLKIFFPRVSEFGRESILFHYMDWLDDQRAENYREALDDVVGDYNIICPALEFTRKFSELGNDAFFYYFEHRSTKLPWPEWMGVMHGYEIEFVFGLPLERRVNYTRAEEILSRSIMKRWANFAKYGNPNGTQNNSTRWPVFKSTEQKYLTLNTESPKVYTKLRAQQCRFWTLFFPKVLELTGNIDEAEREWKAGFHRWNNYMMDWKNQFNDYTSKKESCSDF

Consider `Nc1cc(OCCF)c(C(=O)CCC2CCN(CC3CCCCC3)CC2)cc1I`, for which the pKi in experiment [1] was 6.28. Also, the inhibition worked out at 22% in experiment [2], 45% in [3] and 101% in experiment [4].

As to `Nc1ccc(C(=O)CCC2CCN(CC3CCCCC3)CC2)cc1`, the pIC50 in experiment [5] is 6.50. The figures for the inhibition in experiment [2], in [3] and in experiment [4] were 4%, 78% and 80%, respectively.

As to `CCOc1cc(N)ccc1C(=O)CCC1CCN(CC2CCCCC2)CC1`, in [1], the negative logarithm of the Ki (pKi) is 7.61. In addition, the pIC50 in experiment [5] is 7.06. Further, the figures for the inhibition in [2], in experiment [3] and in experiment [4] were 38%, 93% and 101%, respectively.

On to `Nc1cc(O)c(C(=O)CCC2CCN(CC3CCCCC3)CC2)cc1Cl`, for which the inhibition in experiment [2] is 3%; in [3], 93%; in [4], 96%.

Consider `COc1cc(N)c(Br)cc1C(=O)CCC1CCN(CC2CCCCC2)CC1`, for which the results for the inhibition in experiment [2], in experiment [6] and in [4] were 61%, 98% and 105%, respectively.

`COc1cc(O)c(Cl)cc1C(=O)CCC1CCN(CC2CCCCC2)CC1`: the inhibition in [2] is 2%; in experiment [3], 78%; in [4] it was 76%.

For `COc1c(C(=O)CCC2CCN(CC3CCCCC3)CC2)cc(F)c(N)c1Br`, the pIC50 in experiment [5] is 6.51. Moreover, the inhibition in [2] stood at 8%; in experiment [3], 85%; in experiment [4], 80%.

Consider `COc1cc(N)c(Cl)cc1C(=O)CCC1CCN(CC2CCCCC2)CC1`, for which the inhibition in experiment [2] (tested as the 2H-labelled form) was determined as 29%; in [3] (tested as the 2H-labelled form), 92%; in experiment [4] (tested as the 2H-labelled form) it was 98%.

In the case of `O=C(CCC1CCN(CC2CCCCC2)CC1)c1ccc(O)cc1`, the pKi in [1] is 7.75. Further, the values for the inhibition in [2], in [3] and in [4] were 58%, 35% and 102%, respectively.

For the compound `COc1c(C(=O)CCC2CCN(CC3CCCCC3)CC2)cc(F)c(N)c1I`, in [5], the pIC50 was 6.63. The inhibition is 2% in experiment [2], 89% in experiment [3] and 89% in [4].

Turning to `COc1cc(N)c(I)cc1C(=O)CCC1CCN(CC2CCCCC2)CC1`, the inhibition in experiment [2] is 36%; in experiment [6], 88%; in [4], 103%.

Regarding `COc1cc(NC(C)=O)c(Cl)cc1C(=O)CCC1CCN(CC2CCCCC2)CC1`, the pKi in experiment [1] was 6.57. Also, the inhibition in experiment [2] stood at 1%; in experiment [3] it was 98%; in experiment [4], 94%.

Take `CC(=O)Nc1cc(O)c(C(=O)CCC2CCN(CC3CCCCC3)CC2)cc1Cl`: the pIC50 in experiment [5] was 7.24. The inhibition in experiment [2] worked out at 8%; in experiment [3], 94%; in experiment [4], 47%.

As to `COc1cc(N)c(F)cc1C(=O)CCC1CCN(CC2CCCCC2)CC1`, the inhibition worked out at 65% in [7]; 68% in experiment [2]; 22% in experiment [12]; 96% in experiment [3]; 102% in [4]. Also, the Activity in experiment [8] was 100%; in experiment [9], 66%; in [13], “Dose-dependent-effect”. For the same compound, the Emax in experiment [10] is 67.3%; in experiment [11], 19.7%. Further, in [13], the negative-log EC50 (pEC50) was 7.64.

Regarding `COc1cc(N)ccc1C(=O)CCC1CCN(CC2CCCCC2)CC1`, the inhibition in experiment [2] was found to be 10%; in [6] it was 97%; in [4] it was 96%.

In the case of `CCOc1cc(N)c(Cl)cc1C(=O)CCC1CCN(CC2CCCCC2)CC1`, the results for the inhibition in experiment [2], in experiment [3] and in experiment [4] were 86%, 69% and 103%, respectively.

Turning to `Nc1ccc(C(=O)CCC2CCN(CC3CCCCC3)CC2)c(OCCF)c1`, in experiment [1], the pKi was 7.40. Moreover, in [5], the pIC50 was 6.50. Also, the inhibition in [2] amounted to 27%; in experiment [3] it was 79%; in [4], 100%.

`Nc1ccc(C(=O)CCC2CCN(CC3CCCCC3)CC2)cc1Cl`: the pIC50 in experiment [5] is 7.30. For the same compound, the results for the inhibition in [2], in experiment [3] and in experiment [4] were 10%, 96% and 97%, respectively.

On to `Nc1cc(OCCF)c(C(=O)CCC2CCN(CC3CCCCC3)CC2)cc1Cl`, for which the inhibition in experiment [2] stood at 78%; in experiment [3], 60%; in [4], 102%.

As to `COc1ccccc1C(=O)CCC1CCN(CC2CCCCC2)CC1`, in [1], the pKi is 6.92. Also, in experiment [5], the negative logarithm of the IC50 (pIC50) is 6.78. In addition, the values for the inhibition in [2], in [3] and in experiment [4] were 31%, 85% and 102%, respectively.

`CCOc1cc(N)c(I)cc1C(=O)CCC1CCN(CC2CCCCC2)CC1`: in experiment [1], the pKi is 7.07. The inhibition in experiment [2] was found to be 65%; in [3], 51%; in experiment [4], 103%.
